Assay results: ChEMBL document CHEMBL3526062, “Role of human UDP-glucuronosyltransferases in the biotransformation of the triazoloacridinone and imidazoacridinone antitumor agents C-1305 and C-1311: highly selective substrates for UGT1A10” (Drug Metab Dispos, 2012)

Tests used:
Assay type in all cases: ADME
[1] = system: CN(C)CCCNc1ccc2nnn3c4ccc(O)cc4c(=O)c1c23; test: (§1) Activity of human recombinant UGT1A10 D396A mutant expressed in baculovirus-infected Sf9 cells assessed as enzyme-mediated glucuronidation after 60 mins by Michaelis-Menten equation in presence of 3 mM UDP-GlcUA
Summary of the method: (§2)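 Membrane fractions (5 μg) holding wild-type or point-mutant UGT1A10 incubated with increasing substrate concentrations and 3 mM UDP-GlcUA, 60 min, 37°C; products by HPLC. Kinetic constants from curve fits of three determinations; Km in μM, Vmax in nmol/mg protein/min.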

[2] = system: CCN(CC)CCNc1ccc2ncn3c4ccc(O)cc4c(=O)c1c23; test: as §1; summary of the method: as §2
[3] = system: CN(C)CCCNc1ccc2nnn3c4ccc(O)cc4c(=O)c1c23; test: (§3) Activity of human recombinant UGT1A10 V92A mutant expressed in baculovirus-infected Sf9 cells assessed as enzyme-mediated glucuronidation after 60 mins by Michaelis-Menten equation in presence of 3 mM UDP-GlcUA; summary of the method: as §2
[4] = system: CCN(CC)CCNc1ccc2ncn3c4ccc(O)cc4c(=O)c1c23; test: as §3; summary of the method: as §2
[5] = substrate: CCN(CC)CCNc1ccc2ncn3c4ccc(O)cc4c(=O)c1c23; test: (§4) Activity of human recombinant UGT1A1 expressed in baculovirus-infected Sf9 cells assessed as enzyme-mediated glucuronidation after 60 mins by Michaelis-Menten equation in presence of 3 mM UDP-GlcUA
Summary of the method: (§5)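 Recombinant UGT membrane protein (5 μg; His-tagged UGT1A levels normalized by anti-His Western blot) or single-donor microsomes (20 μg) incubated with substrate 5–1000 μM and 3 mM UDP-GlcUA in […] pH 7.4, 5 mM MgCl2, 5 mM saccharolactone, 2% DMSO, 60 min, 37°C. Ethanol stop, centrifuged, HPLC-UV. Initial velocities fitted to Michaelis-Menten, Hill or substrate-inhibition models; three determinations.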

[6] = substrate: CN(C)CCCNc1ccc2nnn3c4ccc(O)cc4c(=O)c1c23; test: as §4; summary of the method: as §5
[7] = substrate: CN(C)CCCNc1ccc2nnn3c4ccc(O)cc4c(=O)c1c23; test: Activity of human recombinant UGT1A7 expressed in baculovirus-infected Sf9 cells assessed as enzyme-mediated glucuronidation after 60 mins by Michaelis-Menten equation in presence of 3 mM UDP-GlcUA
[8] = substrate: CCN(CC)CCNc1ccc2ncn3c4ccc(O)cc4c(=O)c1c23; test: (§6) Activity of human recombinant UGT1A10 expressed in baculovirus-infected Sf9 cells assessed as enzyme-mediated glucuronidation after 60 mins by Michaelis-Menten equation in presence of 3 mM UDP-GlcUA; summary of the method: as §5
[9] = substrate: CN(C)CCCNc1ccc2nnn3c4ccc(O)cc4c(=O)c1c23; test: as §6; summary of the method: as §5
[10] = substrate: CCN(CC)CCNc1ccc2ncn3c4ccc(O)cc4c(=O)c1c23; test: (§7) Activity of human recombinant UGT1A9 expressed in baculovirus-infected Sf9 cells assessed as enzyme-mediated glucuronidation after 60 mins by Michaelis-Menten equation in presence of 3 mM UDP-GlcUA; summary of the method: as §5
[11] = substrate: CN(C)CCCNc1ccc2nnn3c4ccc(O)cc4c(=O)c1c23; test: as §7; summary of the method: as §5

**Q.** Which Km [1] does the source give for “UDP-glucuronosyltransferase 1A10 (Homo sapiens; D396A)” here?
**A.** 47.6 µM

**Q.** And the Vmax [1]?
**A.** 0.00199 µmol/min

**Q.** And the Km [2]?
**A.** 75.4 µM

**Q.** And the Vmax [2]?
**A.** 0.00078 µmol/min

**Q.** Which Km [3] does the source give for “UDP-glucuronosyltransferase 1A10 (Homo sapiens; V92A)” here?
**A.** 64.7 µM

**Q.** What about the Vmax [3] of the same molecule?
**A.** 0.00073 µmol/min

**Q.** And the Km [4]?
**A.** 40.7 µM

**Q.** What about the Vmax [4] of the same molecule?
**A.** 0.00025 µmol/min

B1: UDP-glucuronosyltransferase 1A1 (Homo sapiens) (protein)
chain: MAVESQGGRPLVLGLLLCVLGPVVSHAGKILLIPVDGSHWLSMLGAIQQLQQRGHEIVVLAPDASLYIRDGAFYTLKTYPVPFQREDVKESFVSLGHNVFENDSFLQRVIKTYKKIKKDSAMLLSGCSHLLHNKELMASLAESSFDVMLTDPFLPCSPIVAQYLSLPTVFFLHALPCSLEFEATQCPNPFSYVPRPLSSHSDHMTFLQRVKNMLIAFSQNFLCDVVYSPYATLASEFLQREVTVQDLLSSASVWLFRSDFVKDYPRPIMPNMVFVGGINCLHQNPLSQEFEAYINASGEHGIVVFSLGSMVSEIPEKKAMAIADALGKIPQTVLWRYTGTRPSNLANNTILVKWLPQNDLLGHPMTRAFITHAGSHGVYESICNGVPMVMMPLFGDQMDNAKRMETKGAGVTLNVLEMTSEDLENALKAVINDKSYKENIMRLSSLHKDRPVEPLDLAVFWVEFVMRHKGAPHLRPAAHDLTWYQYHSLDVIGFLLAVVLTVAFITFKCCAYGYRKCLGKKGRVKKAHKSKTH
**Q.** Which results are given for B1?
**A.** Km [5]: 28.9 µM; Vmax [5]: 0.000115 µmol/min; Km [6]: 149 µM; Vmax [6]: 0.000262 µmol/min

B2: UDP-glucuronosyltransferase 1A7 (Homo sapiens) (protein)
chain: MARAGWTGLLPLYVCLLLTCGFAKAGKLLVVPMDGSHWFTMQSVVEKLILRGHEVVVVMPEVSWQLGRSLNCTVKTYSTSYTLEDQDREFMVFADARWTAPLRSAFSLLTSSSNGIFDLFFSNCRSLFNDRKLVEYLKESCFDAVFLDPFDACGLIVAKYFSLPSVVFARGIFCHYLEEGAQCPAPLSYVPRLLLGFSDAMTFKERVWNHIMHLEEHLFCPYFFKNVLEIASEILQTPVTAYDLYSHTSIWLLRTDFVLEYPKPVMPNMIFIGGINCHQGKPVPMEFEAYINASGEHGIVVFSLGSMVSEIPEKKAMAIADALGKIPQTVLWRYTGTRPSNLANNTILVKWLPQNDLLGHPMTRAFITHAGSHGVYESICNGVPMVMMPLFGDQMDNAKRMETKGAGVTLNVLEMTSEDLENALKAVINDKSYKENIMRLSSLHKDRPVEPLDLAVFWVEFVMRHKGAPHLRPAAHDLTWYQYHSLDVIGFLLAVVLTVAFITFKCCAYGYRKCLGKKGRVKKAHKSKTH
**Q.** What does the source list for B2?
**A.** Km [7]: 29.3 µM; Vmax [7]: 0.000306 µmol/min

B3: UDP-glucuronosyltransferase 1A10 (Homo sapiens) (protein)
chain: MARAGWTSPVPLCVCLLLTCGFAEAGKLLVVPMDGSHWFTMQSVVEKLILRGHEVVVVMPEVSWQLERSLNCTVKTYSTSYTLEDQNREFMVFAHAQWKAQAQSIFSLLMSSSSGFLDLFFSHCRSLFNDRKLVEYLKESSFDAVFLDPFDTCGLIVAKYFSLPSVVFTRGIFCHHLEEGAQCPAPLSYVPNDLLGFSDAMTFKERVWNHIVHLEDHLFCQYLFRNALEIASEILQTPVTAYDLYSHTSIWLLRTDFVLDYPKPVMPNMIFIGGINCHQGKPLPMEFEAYINASGEHGIVVFSLGSMVSEIPEKKAMAIADALGKIPQTVLWRYTGTRPSNLANNTILVKWLPQNDLLGHPMTRAFITHAGSHGVYESICNGVPMVMMPLFGDQMDNAKRMETKGAGVTLNVLEMTSEDLENALKAVINDKSYKENIMRLSSLHKDRPVEPLDLAVFWVEFVMRHKGAPHLRPAAHDLTWYQYHSLDVIGFLLAVVLTVAFITFKCCAYGYRKCLGKKGRVKKAHKSKTH
**Q.** For B3, which Km [8] is on record?
**A.** 70.6 µM

**Q.** What about the Vmax [8] of the same molecule?
**A.** 0.000624 µmol/min

**Q.** And the Km [9]?
**A.** 94.1 µM

**Q.** And the Vmax [9]?
**A.** 0.00256 µmol/min

B4: UDP-glucuronosyltransferase 1A9 (Homo sapiens) (protein)
chain: MACTGWTSPLPLCVCLLLTCGFAEAGKLLVVPMDGSHWFTMRSVVEKLILRGHEVVVVMPEVSWQLGRSLNCTVKTYSTSYTLEDLDREFKAFAHAQWKAQVRSIYSLLMGSYNDIFDLFFSNCRSLFKDKKLVEYLKESSFDAVFLDPFDNCGLIVAKYFSLPSVVFARGILCHYLEEGAQCPAPLSYVPRILLGFSDAMTFKERVRNHIMHLEEHLLCHRFFKNALEIASEILQTPVTEYDLYSHTSIWLLRTDFVLDYPKPVMPNMIFIGGINCHQGKPLPMEFEAYINASGEHGIVVFSLGSMVSEIPEKKAMAIADALGKIPQTVLWRYTGTRPSNLANNTILVKWLPQNDLLGHPMTRAFITHAGSHGVYESICNGVPMVMMPLFGDQMDNAKRMETKGAGVTLNVLEMTSEDLENALKAVINDKSYKENIMRLSSLHKDRPVEPLDLAVFWVEFVMRHKGAPHLRPAAHDLTWYQYHSLDVIGFLLAVVLTVAFITFKCCAYGYRKCLGKKGRVKKAHKSKTH
**Q.** How did the Km [10] turn out when B4 was run?
**A.** 63.3 µM

**Q.** What about the Vmax [10] of the same molecule?
**A.** 0.000206 µmol/min

**Q.** What about the Km [11] of the same molecule?
**A.** 54.6 µM

**Q.** What about the Vmax [11] of the same molecule?
**A.** 0.000201 µmol/min
